PolyA inhibitor: yeast polyadenylation inhibition; S. cerevisiae SKY197-pL101 polyadenylation reporter, beta-gal luminescence; efflux-impaired pdr1/pdr3 knockout yeast; score 100 = 6 SD above DMSO; activity score, % at 12 µM; 300,000 compounds, 0.02% hits; AID 1875;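 active = lowest replicate activity score at least 50, where 100 means six control SD above control mean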;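 also: yeast exposed to compound for 9 h at 30 °C; higher score means more reporter readthrough which indicates perturbed polyadenylation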
CHT allo act: allosteric activators of human choline transporter CHT; Q9GZV3; CHT-expressing cells, membrane potential dye, choline EC20; stronger effect = higher value; LV-AA mutant CHT in HEK293 cells; B-score at 10 µM; 310,000 compounds, 0.49% hits; AID 488977;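 active = initial fluorescence not abnormally high and integrated response B-score, plate-corrected, over 3 SD above library mean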
Target sequence (Q9GZV3 whole entry, looked up): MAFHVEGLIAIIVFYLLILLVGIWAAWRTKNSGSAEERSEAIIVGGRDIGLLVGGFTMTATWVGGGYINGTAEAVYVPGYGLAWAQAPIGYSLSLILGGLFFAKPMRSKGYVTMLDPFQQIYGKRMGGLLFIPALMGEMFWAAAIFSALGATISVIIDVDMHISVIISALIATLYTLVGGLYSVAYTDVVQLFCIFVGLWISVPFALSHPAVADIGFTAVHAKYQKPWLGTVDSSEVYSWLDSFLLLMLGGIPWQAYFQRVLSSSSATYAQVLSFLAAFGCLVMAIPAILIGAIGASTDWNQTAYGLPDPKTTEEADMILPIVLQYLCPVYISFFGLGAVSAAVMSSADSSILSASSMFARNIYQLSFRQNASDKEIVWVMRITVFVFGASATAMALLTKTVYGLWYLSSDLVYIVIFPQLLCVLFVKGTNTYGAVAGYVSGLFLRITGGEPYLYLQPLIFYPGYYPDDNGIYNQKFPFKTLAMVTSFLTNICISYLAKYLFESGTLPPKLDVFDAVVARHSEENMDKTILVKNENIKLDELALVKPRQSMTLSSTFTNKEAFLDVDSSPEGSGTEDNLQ
CHT block: inhibitors of human choline transporter CHT; Q9GZV3; CHT-expressing cells, membrane potential dye, choline response; stronger effect = lower value; B-score at 10 µM; 310,000 compounds, 0.86% hits;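 active = B-score over 3 SD under the library average, and starting fluorescence ratio not unusually high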;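 also: choline stimulus applied at its EC90 after an EC20 pre-addition; B-score computed on integrated fluorescence ratio after choline addition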
T cruzi inh: blocks replication of Trypanosoma cruzi | T. cruzi beta-gal in NIH3T3, luminescence, 90 h | inhibition, % (concentration not given with the values) | 300,000 compounds, 1.4% hits | AID 1885;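 active = mean inhibition across valid replicates above about 55%, limit read from the data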;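 also: signal also drops with host cell toxicity which is not excluded here; 0% = plate median of DMSO wells and 100% = zero luminescence signal; higher percent means less beta-gal luminescence so fewer parasites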
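System: mouse NIH/3T3 fibroblasts infected with β-gal-expressing T. cruzi Tulahuen C4 / Input: NIH/3T3 cells, 5,000 per well / Buffer or medium: Low-serum DMEM with 2% FBS / Probe or stimulus: 5000 reporter trypomastigotes per well / Schedule: ≥90 h infection period, 3 h prior cell attachment / Measured by: GalScreen luminescence, 60 min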
CHT activ conf: human CHT activation, confirmatory screen; shares compounds with CHT allo act; CHT-expressing cells, membrane potential dye fluorescence (FDSS); % of choline EC20–EC90 response window; HEK293 expressing CHT LV-AA mutant; choline added at its EC20; activation, % at 10 µM; 2,500 compounds, 91% hits; AID 504833;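 active = primary screen active, with duplicate mean activation above negative control mean plus 3 SD, cut at about 11% in these data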
HEK293 MP dye: counter-screen for CHT activators: effect in parental HEK293 cells; 2,500 compounds, 62% hits; ratio readout change at 10 µM, hits read low; membrane potential dye fluorescence (FDSS); measured after EC20 choline addition; shares compounds with CHT allo act;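 active = duplicate-averaged ratio beyond 3 SD from buffer wells, up or down, though filed actives are nearly all decreases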
The depositor's hits bear a star; i = inactive; u = inconclusive; x = not tested or not shown. Shown are actives, neighbours in structure and some others; about 2.6% of the full set was active somewhere.

SMILES | PolyA inhibitor | CHT allo act | CHT block | T cruzi inh | CHT activ conf | HEK293 MP dye
c1cc2c3c(cccc3c1)C(N1CCOCC1)=N2 | 2 | 8.5* | i | -2 | 56* | -68*
COC(=O)c1ccc(Nc2nc(N3CCOCC3)nc(N3CCOCC3)n2)cc1 | 11 | i | i | 23 | x | x
COC(=O)CCC(=O)NNC(=O)C1CC1(c1ccccc1)c1ccccc1 (stereo not given) | -16 | i | i | -5 | x | x
Cn1c(C(=O)NCCCN2CCCC2=O)cc2c(=O)n(C)c3ccccc3c21 | -7 | i | i | -10 | 27* | -32*
COc1ccc(C(C)=O)cc1CSc1nnc2c(Cl)cc(Cl)cn12 | 9 | 9.6* | i | -25 | 84* | -89*
O=C(O)c1ccc(NC2=Nc3cccc4cccc2c34)cc1 | -22 | x | x | -2 | x | x
CC(C)Cc1cc(C(=O)N2N=C(C(F)F)CC2(O)C(F)F)c2ccccc2n1 (stereo not given) | 29 | i | i | 15 | x | x
COCCNC(=O)C(c1ccc(C)o1)N(C(=O)C(=O)NC1CCCCC1)c1ccc(F)cc1 (stereo not given) | 4 | i | i | 0 | x | x
CN1CCN(c2ccccc2NC(=O)c2ccc(N3CCCC3)c([N+](=O)[O-])c2)CC1 | 9 | i | i | 45 | 18* | -44*
COc1ccc(NS(=O)(=O)c2cccc(-c3nnc4n3CCCCC4)c2)cc1 | 23 | i | i | 25 | 18* | i
CN1/C(=C\C(=O)c2cncc(Br)c2)C(C)(C)c2ccccc21 | -21 | i | i | 44 | x | x
Cc1cnc(C(=O)Nc2cccc3ncccc23)cn1 | 9 | 8* | i | -8 | 43* | -47*
Cc1ccc(N/C(N)=N/c2nc(CSc3nnc(N)s3)cc(=O)[nH]2)cc1 | 13 | i | i | -8 | 5 | i
Nc1nonc1C(=O)NCCNCc1cc(Br)ccc1OCc1ccccc1F | -14 | i | i | 29 | 22* | i
Cn1c(=O)c2c(-c3ccccc3)n(CCCN3CCOCC3)cc2n(C)c1=O | 22 | i | i | -5 | 79* | -52*
CCCCC[n+]1cccc2c3ccccc3ccc21 | -9 | 7.5* | i | 73* | 47* | -74*
Cc1ccc2c(c1)sc1nc(=O)ccn12 | 15 | i | i | -13 | 40* | -38*
C=CCc1cccc(/C=N/NC(=O)CCCNc2ccc(C)cc2)c1O | 1 | i | i | -14 | x | x
O=[N+]([O-])c1ccc(C[n+]2cccc3ccccc32)cc1 | 13 | 8.1* | i | 9 | 47* | -46*
CC(c1ccccc1)C(Cc1nc2ccccc2[nH]1)c1nc2ccccc2[nH]1 (stereo not given) | -2 | i | i | 14 | x | x
O=C(C(=O)N1CCN(c2ccc(F)cc2)CC1)c1cn(CC(=O)N2CCOCC2)c2ccccc12 | -4 | i | i | -3 | x | x
Cc1cc(C)n2nc(C(=O)N/N=C/c3cn(C)nc3C)nc2n1 | 10 | i | i | -10 | 48* | -30*
Cc1cc(OCC(=O)NC2CC(C)(C)NC(C)(C)C2)c2c(C)c(C)c(=O)oc2c1 | 1 | 9.2* | i | 22 | 49* | -48*
Cc1coc2c(C)c3oc(=O)c(CCC(=O)NCCCn4ccnc4)c(C)c3cc12 | -13 | i | i | 15 | x | x
CCCCOc1ccc(C(=O)N(CC)CC(=O)NCc2cccs2)cc1 | -2 | i | i | 3 | x | x
SMILES | PolyA inhibitor | CHT allo act | CHT block | T cruzi inh | CHT activ conf | HEK293 MP dye
Oc1c(C(Nc2nccs2)c2ccc(C(F)(F)F)cc2)ccc2cccnc12 (stereo not given) | 8 | x | x | 52 | x | x
c1ccc(C[n+]2cccc3c4ccccc4ccc32)cc1 | 3 | 6.4* | i | u | 77* | -75*
COc1ccccc1CN(C(=O)Cc1cccs1)C(C(=O)NC1CCCC1)c1ccncc1 (stereo not given) | 5 | i | i | 53 | 0 | i
CC(C)CCn1c(Oc2ccc(Cl)cc2)nc2c1c(=O)n(C)c(=O)n2C | -1 | i | i | 37 | 25* | i
Cc1nn(C)c(Oc2cccc(Cl)c2)c1C(=O)Nc1ccc(F)cc1F | -8 | i | i | 9 | 30* | i
CC1=Nc2cccc3cccc(c23)N1 | -31 | i | i | -21 | 33* | -39*
CC1CCCCN1CCNC(=O)c1cc2c(=O)n(C)c3ccccc3c2n1C (stereo not given) | -6 | i | i | 6 | 30* | -21*
COc1cccc2c3c(c(C)nc12)CC(C)O3 (stereo not given) | 9 | 9.9* | i | -8 | 53* | -70*
Cc1ccccc1OCC(=O)Nc1nnc(C2CCCC2)s1 | 15 | i | i | -3 | x | x
CCOC(=O)c1ccc2c(c1)n(CC)c(/C=C/N(C)c1ccccc1)[n+]2CC | 5 | 7.4* | i | 37 | 44* | -63*
OC[C@H]1OC(O)[C@H](O)[C@@H]1O (stereo not given in full) | x | i | i | x | x | x
C=CCOc1ccccc1CNCCc1ccc(S(N)(=O)=O)cc1 | 28 | i | i | -7 | x | x
Cc1[nH]c(C)c(C(=O)/C=C/c2ccc([N+](=O)[O-])cc2)c1C | -32 | i | i | 16 | x | x
CCOc1ccc(CCNC(=O)Cc2ccc(NC3=NC4CS(=O)(=O)CC4S3)cc2)cc1OCC (stereo not given) | -11 | i | i | 3 | x | x
NC(N)=N/N=C/c1ccc2cccc(OCc3ccccc3)c2n1 | -1 | 6.3* | i | 57* | 14* | i
CCOC(=O)C1(CCc2ccccc2)CCN(Cc2cnc(N(C)C)s2)CC1 | -1 | i | i | 44 | x | x
COC(=O)c1ccc2c(=O)n(CCCN3CCOCC3)c(=S)[nH]c2c1 | 12 | i | i | 5 | 24* | -40*
Cc1nc(NCCCn2ccnc2)c2ccccc2n1 | -6 | i | i | -34 | 46* | -65*
c1ccc(CN2CCN(c3nc(NCc4ccco4)c4ccccc4n3)CC2)cc1 | -3 | 6.4* | i | 36 | 26* | -53*
CCCCN(CC)c1nc(-c2ccncc2)nc2ccccc12 | -3 | i | i | 54 | x | x
COc1ccccc1NC(=O)CC(c1ccc(F)cc1)c1ccco1 (stereo not given) | -5 | i | i | x | 24* | i
O=C(NC1CCCC1)C(c1ccsc1)N(Cc1ccco1)C(=O)Cc1cccs1 (stereo not given) | -1 | 7.4* | i | 0 | 33* | i
Cn1c(CCN2CCCCC2)nc2cc([N+](=O)[O-])ccc21 | -8 | 8.5* | i | -15 | 58* | -62*
FC(F)Oc1ccc(-n2cc(-c3ccccc3)[n+]3c2CCCCC3)cc1 | 0 | i | i | 17 | x | x

Source: PubChem
